Screening data (PubChem BioAssay)
Hits are enriched below; roughly 3.4% of the tested compounds scored in any of these assays.
UCH37 DUB inh: inhibitors of human deubiquitinating enzyme UCH37; Q9Y5K5; purified proteasome/UCH37, Ub-AMC cleavage fluorescence; inhibition, % (concentration not given with the values); 330,000 tested, 0.33% active; AID 588478;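 active means mean inhibition over replicate wells above about 20%, limit read from the data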;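 further: 0% = compound-free wells with enzyme and 100% = wells lacking proteasome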
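Test system – human UCH37 enzyme supplied as purified proteasome complex · Incubation – 30 min preincubation with enzyme, 25 min cleavage at room temperature · Detection – AMC fluorescence from Ub-AMC cleavage, excitation 355 nm, emission 460 nm · Benchmarks – no-proteasome wells (full inhibition) and compound-free wells (no inhibition)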
APOBEC3G inh: inhibitors of human APOBEC3G DNA deaminase | AID 493012 | inhibition, % at 20 µM | recombinant A3G, ssDNA deamination FAM/TAMRA fluorescence | 330,000 tested, 0.28% active;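 active means inhibition of at least 40% at 20 µM, with no more than 30% in the related APOBEC3A deaminase screen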;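 further: plate controls were DMSO wells with A3G for no effect and wells lacking A3G enzyme for full effect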
Target sequence (Q9HC16 whole entry, looked up): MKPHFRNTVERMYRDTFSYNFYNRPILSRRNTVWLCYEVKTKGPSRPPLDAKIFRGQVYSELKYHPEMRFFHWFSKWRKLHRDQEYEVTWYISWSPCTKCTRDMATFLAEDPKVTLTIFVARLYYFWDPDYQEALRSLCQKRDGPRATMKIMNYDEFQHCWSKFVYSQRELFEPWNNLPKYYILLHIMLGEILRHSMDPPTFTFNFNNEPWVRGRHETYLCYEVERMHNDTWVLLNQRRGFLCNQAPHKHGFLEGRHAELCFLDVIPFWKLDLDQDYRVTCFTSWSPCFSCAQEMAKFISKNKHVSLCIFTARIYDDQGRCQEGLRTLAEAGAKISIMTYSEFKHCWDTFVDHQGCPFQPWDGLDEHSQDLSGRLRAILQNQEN
PolyA inhibitor: yeast polyadenylation inhibition | S. cerevisiae SKY197-pL101 polyadenylation reporter, beta-gal luminescence; efflux-impaired pdr1/pdr3 knockout yeast; score 100 = 6 SD above DMSO | activity score, % at 12 µM | 300,000 tested, 0.02% active | AID 1875;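 active means lowest replicate activity score at least 50, where 100 means six control SD above control mean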;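 further: yeast exposed to compound for 9 h at 30 °C; higher score means more reporter readthrough which indicates perturbed polyadenylation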
AHR act: human AHR activation. P35869. AHR-responsive luciferase reporter cells, luminescence. activation, % at 5 µM. 320,000 tested, 2.5% active; in the data active means activation above about 47%;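 further: 0% = vehicle wells and 100% = reference agonist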
Arr AP2 block: blocks beta-arrestin peptide binding to AP2 adaptin; FITC-arrestin peptide / GST-AP2 beads, flow cytometry; AP2 beta2 appendage carries R879A mutation; inhibition, % at 10 µM; 340,000 tested, 0.31% active;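 active means inhibition above a set limit, near 3 SD of compounds lacking own fluorescence, cut at about 54% in these data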;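 further: plate controls were DMSO wells for no effect and 5 µM unlabelled arrestin peptide for full effect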
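Test system: GST-tagged AP2 beta2-adaptin appendage (R879A) on 4 µm glutathione beads; also added: fluorescein-tagged arrestin peptide at 50 nM final; timing: 12 min plus 1 h, RT; signal: flow cytometry, FL1 (488/535 nm); read-out: percent drop in bead-associated FITC signal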
APOBEC3A inh: inhibitors of human APOBEC3A DNA deaminase. inhibition, % at 20 µM. recombinant A3A, FAM/TAMRA ssDNA deamination fluorescence. 330,000 tested, 0.41% active;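 active means at least 40% inhibition at 20 µM here, with at most 30% in a related deaminase screen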;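 further: plate controls were A3A with DMSO for no effect and wells lacking A3A enzyme for full effect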
Target sequence (P31941 whole entry, looked up): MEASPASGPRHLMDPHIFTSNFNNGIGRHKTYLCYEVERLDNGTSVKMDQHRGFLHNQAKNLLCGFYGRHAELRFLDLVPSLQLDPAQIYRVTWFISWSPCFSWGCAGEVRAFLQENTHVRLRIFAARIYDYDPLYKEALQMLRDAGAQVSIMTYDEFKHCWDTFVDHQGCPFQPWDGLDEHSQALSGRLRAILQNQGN
Arr AP2 CP1: inhibitors of human beta-arrestin and AP2 interaction; shares compounds with Arr AP2 block; GST-AP2 beads, FITC arrestin peptide binding, flow cytometry; GST-fused beta2-adaptin appendage, R879A mutant; inhibition, % at 10 µM; 1,300 tested, 2% active;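 active means inhibition above a set limit, roughly 3 SD of non-fluorescent compound noise, cut at about 38% in these data; inactive means inhibition at or below that limit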;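 further: loss of bead fluorescence from 50 nM FITC arrestin peptide bound to appendage; 0% = negative control wells and 100% = excess unlabelled arrestin peptide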
GST-FITC bead: GST-GSH bead binding interference, counter-screen | inhibition, % at 10 µM | GST-fluorescein binding to GSH beads, fluorescence | 1,300 tested, 2% active | shares compounds with Arr AP2 block;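 active means inhibition above 50%, about 3 SD of the inhibition seen with non-fluorescent compounds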;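 further: fluorescein maleimide labelled GST captured on 4 micron glutathione beads; higher means more loss of bead fluorescence from quenching or blocked binding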
* = called active by the depositor; x = no result shown; ! = not active in a repeat.

SMILES	UCH37 DUB inh	APOBEC3G inh	PolyA inhibitor	AHR act	Arr AP2 block	APOBEC3A inh	Arr AP2 CP1	GST-FITC bead
COCCCNC(=O)c1cccc(S(=O)(=O)N2CC3(C)CC2CC(C)(C)C3)c1 (stereo unspecified)	x	-3.8	5.4	4.8	12.6	-4.0	x	x
Nc1nn(-c2ccccc2)c(N)c1N=Nc1ccccc1F	8.8	-7.8	-6.8	63.6*	56.2*	-2.3	-4.4	-9.1
Cc1ccc(S(=O)(=O)N2CCCC(C(=O)NC3CCCC3)C2)cc1Cl (stereo unspecified)	-2.2	-3.2	-29.6	0.3	56.7*	0.5	-10.1	-0.3
CCc1ccc(C(CNC(=O)c2ccc3c(=O)n(-c4ccccc4F)c(=S)[nH]c3c2)N(C)C)cc1 (stereo unspecified)	-9.4	-1.1	0.9	-1.3	58.2*	3.4	-14.6	0.5
Oc1ccc(C=NNc2ncnc3c2ncn3Cc2ccccc2)cc1O	1.5	x	x	x	x	x	x	x
COC(=O)c1ccc(C(=O)Nc2ccc(C(C)C)cc2N)cc1	0.2	-6.1	9.6	4.0	56.6*	-4.2	14.8	-1.6
COc1ccc2c(c1)[nH]c1c(=O)n(Cc3ccccn3)cnc12	0.7	-0.6	3.7	12.2	-2.2	5.4	x	x
COc1cccc(NC(=O)/C=C/c2ccccc2[N+](=O)[O-])c1	2.2	-3.5	-7.9	44.8	1.2	-0.3	x	x
NC(=NOC(=O)c1ccccc1[N+](=O)[O-])c1cccnc1	3.8	x	x	x	x	x	x	x
CC(=NNC(=O)C1CC1)c1cccnc1	1.5	x	x	x	x	x	x	x
CC(C)N(C(=O)[C@H]1C[C@H](CC(=O)NCc2ccco2)C(=O)N2CCc3c([nH]c4cc(-c5ccco5)ccc34)[C@]12C)C(C)C	-8.9	0.9	x	x	60.2*	2.8	-9.1	-1.4
Cc1c(C(=O)c2ccc(F)cc2F)c2ccccn2c1CCC#N	x	9.1	-13.4	21.1	61.8*	6.3	2.8	-4.6
COc1ccc(Cl)cc1NC(=O)COC(=O)C1CC(=O)N(Cc2ccccc2)C1 (stereo unspecified)	1.0	-5.7	x	8.7	57.8*	-2.1	5.0	0.7
COc1ccccc1CN1CC(C(=O)NCc2ccc(C)c(F)c2)CCC1=O (stereo unspecified)	3.3	-5.5	-8.3	1.3	22.0	-0.8	-7.6	-1.5
COc1cccc(NC(=O)CN(C)C(=O)CCCNC(=O)c2ccc(Cl)cc2)c1	2.7	-3.4	x	0.7	8.2	2.8	x	x
CN(C)S(=O)(=O)c1ccc(NC(=O)C2CCCN(C(=O)c3ccc(Cl)cc3)C2)cc1 (stereo unspecified)	2.4	-1.6	-13.5	8.7	56.0*	-0.6	-1.7	-4.8
c1ccc(N(c2ccccc2)c2nc(-n3ccnc3)nc(-n3ccnc3)n2)cc1	2.0	0.8	-53.9	2.6	-0.8	0.0	x	x
O=C1C2C3C=CC(c4ccccc4)(C2C(=O)N1c1cccc(Cl)c1)C1C(=O)N(c2cccc(Cl)c2)C(=O)C31 (stereo unspecified)	6.1	-5.9	6.6	1.4	60.5*	-0.7	5.1	-7.8
COc1ccccc1CN1CC(C(=O)NCc2ccc(SC)cc2)CCC1=O (stereo unspecified)	5.0	-4.0	7.1	x	-3.5	-1.2	x	x
CCCc1c(C(=O)NN=Cc2ccccc2C(F)(F)F)nnn1-c1nonc1N	5.7	x	x	x	x	x	x	x
O=C(COc1coc(CN2CCc3ccccc3C2)cc1=O)Nc1ccccc1F	2.2	-5.7	14.4	-2.1	65.3*	-0.9	-10.0	10.1
C/C(=N\NC(=O)c1ccccc1OCCOc1ccccc1)c1ccccc1F	x	-1.8	x	x	75.7*	0.2	-16.8	-1.4
Cc1ccc2[nH]c(O)c(N=Nc3ccccc3C)c2c1	6.2	-0.2	6.8	14.6	10.5	-0.5	x	x
FC(F)(F)c1ccc2c(c1)n(Cc1ccccc1)c1[n+]2CCCCC1	0.6	65.0	1.6	2.0	36.6	45.3	x	x
CCOc1ccccc1C1N=C(c2ccc(OC)cc2)CC(c2ccccc2O)N1 (stereo unspecified)	-1.1	-1.0	-6.6	16.9	-9.6	4.0	x	x
SMILES	UCH37 DUB inh	APOBEC3G inh	PolyA inhibitor	AHR act	Arr AP2 block	APOBEC3A inh	Arr AP2 CP1	GST-FITC bead
Cc1cccc(-n2c(C)cc(/C=C3/C(=N)N4C(c5ccccc5)=CSC4=NC3=O)c2C)c1	-26.8	-11.4	-11.1	-0.4	54.9*	-1.7	-7.7	1.1
CC(C)Oc1ccc(CCNC(=O)C2CCC(=O)N(Cc3cccc(F)c3)C2)cc1 (stereo unspecified)	5.3	8.5	9.9	6.7	-4.9	1.7	10.8	-1.4
COc1ccc(-c2nc(CN3CCN(C(=O)c4ccco4)CC3)c(C)o2)c(OC)c1C	-1.9	0.7	23.7	0.8	54.2*	0.8	-8.1	-2.4
COc1ccc(C=NN2CCOCC2)cc1O	0.8	x	x	x	x	x	x	x
COC(=O)CSc1nc(C)cc(C)c1C#N	-2.2	-9.7	7.1	2.5	0.8	-3.0	x	x
Cc1ccc(S(=O)(=O)N2CCC(C(=O)N3CCC3)CC2)cc1	-3.2	-2.7	-11.8	10.9	54.3*	2.1	5.0	-2.5
CCn1cc(/C=C(\NC(=O)c2ccc(OC)cc2)C(=O)N2CCN(C)CC2)c2ccccc21	10.3	-2.5	-0.9	x	38.0	-2.6	x	x
Cc1nn(C)c(C(=O)NN=Cc2ccc(Br)cc2)c1Cl	4.0	x	x	x	x	x	x	x
CCOc1ccc2[nH]c3c(N4CCN(C(=O)c5ccco5)CC4)ncnc3c2c1	-92.2	-0.3	23.2	23.9	x	-0.4	x	x
Cc1ccc(/C(COc2ccccc2O)=N\O)cc1	x	-0.1	-2.9	5.9	56.6*	1.6	7.9	-0.2
C/C(C=Nn1cnnc1)=C/c1ccccc1	2.9	x	x	x	x	x	x	x
Cc1ccc(NS(=O)(=O)c2ccc3c(c2)OCCCO3)cc1S(=O)(=O)N1CCOCC1	1.1	-7.9	x	-0.1	58.4*	0.5	1.4	-1.0
O=C(C[C@H]1C[C@H](C(=O)N2CCCCC2)[C@@]2(CCc3ccccc3)c3[nH]c4cc(-c5ccco5)ccc4c3CCN2C1=O)NCCC1=CCCCC1	-36.6	4.7	x	x	57.2*	1.8	-2.8	-5.7
COc1ccccc1CCNC(=O)C1CCC(=O)N(Cc2ccccc2OC)C1 (stereo unspecified)	0.0	-4.5	15.4	4.5	66.3*	-1.8	8.7	-2.9
Nc1c(Cl)ncnc1NN=Cc1ccc2ccccc2n1	8.7	x	x	x	x	x	x	x
COc1ccc(NC(=O)CCc2ccccc2)cc1NC(=O)c1ccco1	0.9	-6.9	-3.1	20.7	-0.5	-3.3	x	x
Cc1ccc(-c2cc(C(F)(F)F)n3ncc(C(=O)N4CCCc5ccccc54)c3n2)cc1	3.6	-6.3	1.8	2.7	-5.6	-3.2	49.0*!	55.6*!
